Laboratory results from ChEMBL document CHEMBL1671716, “Antimicrobial susceptibility patterns for recent clinical isolates of anaerobic bacteria in South Korea” (2010).
Converted amounts (≈) assume the structure as drawn.

Experiments:
Finegoldia magna [1] = experiment: Antimicrobial activity against Finegoldia magna assessed as percent susceptible isolates after 48 hrs by agar dilution method; assay type: functional
Procedure, shortened: (§1)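 CLSI agar dilution (M11-A7); inoculum 10^5 CFU applied by replicator; plates incubated anaerobically 48 h at 37°C. For piperacillin-tazobactam, tazobactam held constant at 4 μg/ml.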

[2] = tested on: Porphyromonas asaccharolytica; experiment: Antimicrobial activity against Porphyromonas asaccharolytica after 48 hrs by agar dilution method; assay type: functional; procedure, shortened: as §1
Parvimonas micra [3] = experiment: Antimicrobial activity against Peptostreptococcus micros after 48 hrs by agar dilution method; assay type: functional; procedure, shortened: as §1
Eubacterium sp. [4] = experiment: Antimicrobial activity against Eubacterium sp. after 48 hrs by agar dilution method; assay type: functional; procedure, shortened: as §1
Prevotella bivia [5] = experiment: Antimicrobial activity against Prevotella bivia assessed as percent resistant isolates after 48 hrs by agar dilution method; assay type: functional
Procedure, shortened: (§2)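 CLSI agar dilution on recent Korean clinical anaerobe isolates. Inoculum 10^5 CFU per spot by replicator. Plates incubated in an anaerobic chamber at 37°C for 48 h. For piperacillin plus tazobactam, tazobactam was held constant at 4 μg/ml. Resistance and susceptibility rates derived from MICs.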

Schaalia meyeri [6] = experiment: Antimicrobial activity against Actinomyces meyeri assessed as percent susceptible isolates after 48 hrs by agar dilution method; assay type: functional
Actinomyces naeslundii [7] = experiment: Antimicrobial activity against Actinomyces naeslundii assessed as percent resistant isolates after 48 hrs by agar dilution method; assay type: functional; procedure, shortened: as §2
Eubacterium sp. [8] = experiment: Antimicrobial activity against Eubacterium sp. assessed as percent resistant isolates after 48 hrs by agar dilution method; assay type: functional; procedure, shortened: as §2
Prevotella intermedia [9] = experiment: Antimicrobial activity against Prevotella intermedia after 48 hrs by agar dilution method; assay type: functional; procedure, shortened: as §1
Fusobacterium nucleatum = experiment: Antimicrobial activity against Fusobacterium nucleatum after 48 hrs by agar dilution method; assay type: functional; procedure, shortened: as §1
Bacteroides ovatus [10] = experiment: Antimicrobial activity against Bacteroides ovatus after 48 hrs by agar dilution method; assay type: functional
Procedure, shortened: (§3)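 MICs on clinical anaerobe isolates by the CLSI agar dilution method. Inoculum of 10^5 CFU applied with a Steers replicator. Plates incubated 48 h at 37°C in an anaerobic chamber.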

Actinomyces israelii [11] = experiment: Antimicrobial activity against Actinomyces israelii assessed as percent susceptible isolates after 48 hrs by agar dilution method; assay type: functional
Fusobacterium varium = experiment: Antimicrobial activity against Fusobacterium varium after 48 hrs by agar dilution method; assay type: functional; procedure, shortened: as §1
Fusobacterium necrogenes = experiment: Antimicrobial activity against Fusobacterium necrogenes after 48 hrs by agar dilution method; assay type: functional; procedure, shortened: as §1
Bacteroides ovatus [12] = experiment: Antimicrobial activity against Bacteroides ovatus assessed as percent resistant isolates after 48 hrs by agar dilution method; assay type: functional; procedure, shortened: as §2
Schaalia odontolytica [13] = experiment: Antimicrobial activity against Actinomyces odontolyticus assessed as percent resistant isolates after 48 hrs by agar dilution method; assay type: functional; procedure, shortened: as §2
[14] = tested on: Parabacteroides distasonis; experiment: Antimicrobial activity against Bacteroides distasonis assessed as percent resistant isolates after 48 hrs by agar dilution method; assay type: functional; procedure, shortened: as §2
Prevotella bivia [15] = experiment: Antimicrobial activity against Prevotella bivia assessed as percent susceptible isolates after 48 hrs by agar dilution method; assay type: functional; procedure, shortened: as §1
Prevotella buccae [16] = experiment: Antimicrobial activity against Prevotella buccae assessed as percent resistant isolates after 48 hrs by agar dilution method; assay type: functional, Segatella buccae; procedure, shortened: as §2
Prevotella intermedia [17] = experiment: Antimicrobial activity against Prevotella intermedia assessed as percent susceptible isolates after 48 hrs by agar dilution method; assay type: functional; procedure, shortened: as §1
Finegoldia magna [18] = experiment: Antimicrobial activity against Finegoldia magna assessed as percent resistant isolates after 48 hrs by agar dilution method; assay type: functional; procedure, shortened: as §2
Schaalia meyeri [19] = experiment: Antimicrobial activity against Actinomyces meyeri after 48 hrs by agar dilution method; assay type: functional; procedure, shortened: as §3
[20] = tested on: Parabacteroides distasonis; experiment: Antimicrobial activity against Bacteroides distasonis assessed as percent susceptible isolates after 48 hrs by agar dilution method; assay type: functional
Prevotella buccae [21] = experiment: Antimicrobial activity against Prevotella buccae after 48 hrs by agar dilution method; assay type: functional; conditions: Segatella buccae; procedure, shortened: as §1
Actinomyces israelii [22] = experiment: Antimicrobial activity against Actinomyces israelii after 48 hrs by agar dilution method; assay type: functional; procedure, shortened: as §3
Parvimonas micra [23] = experiment: Antimicrobial activity against Peptostreptococcus micros assessed as percent susceptible isolates after 48 hrs by agar dilution method; assay type: functional; procedure, shortened: as §2
Phocaeicola vulgatus [24] = experiment: Antimicrobial activity against Bacteroides vulgatus assessed as percent resistant isolates after 48 hrs by agar dilution method; assay type: functional; procedure, shortened: as §2
Eggerthella lenta [25] = experiment: Antimicrobial activity against Eubacterium lentum assessed as percent resistant isolates after 48 hrs by agar dilution method; assay type: functional; procedure, shortened: as §2
Bifidobacterium sp. [26] = experiment: Antimicrobial activity against Bifidobacterium sp. assessed as percent susceptible isolates after 48 hrs by agar dilution method; assay type: functional; procedure, shortened: as §1
Bacteroides caccae [27] = experiment: Antimicrobial activity against Bacteroides caccae after 48 hrs by agar dilution method; assay type: functional; procedure, shortened: as §3
Anaerococcus prevotii = experiment: Antimicrobial activity against Anaerococcus prevotii assessed as percent susceptible isolates after 48 hrs by agar dilution method; assay type: functional
[28] = tested on: Peptoniphilus asaccharolyticus; experiment: Antimicrobial activity against Peptoniphilus asaccharolyticus after 48 hrs by agar dilution method; assay type: functional; procedure, shortened: as §1
Clostridium perfringens = experiment: Antimicrobial activity against Clostridium perfringens assessed as percent susceptible isolates after 48 hrs by agar dilution method; assay type: functional
Phocaeicola vulgatus [29] = experiment: Antimicrobial activity against Bacteroides vulgatus assessed as percent susceptible isolates after 48 hrs by agar dilution method; assay type: functional
Eggerthella lenta [30] = experiment: Antimicrobial activity against Eubacterium lentum assessed as percent susceptible isolates after 48 hrs by agar dilution method; assay type: functional; procedure, shortened: as §1
[31] = tested on: Bacteroides thetaiotaomicron; experiment: Antimicrobial activity against Bacteroides thetaiotaomicron after 48 hrs by agar dilution method; assay type: functional; procedure, shortened: as §3
Schaalia meyeri [32] = experiment: Antimicrobial activity against Actinomyces meyeri assessed as percent resistant isolates after 48 hrs by agar dilution method; assay type: functional; procedure, shortened: as §2
Clostridioides difficile = experiment: Antimicrobial activity against Clostridium difficile assessed as percent susceptible isolates after 48 hrs by agar dilution method; assay type: functional
[33] = tested on: Bacteroides thetaiotaomicron; experiment: Antimicrobial activity against Bacteroides thetaiotaomicron assessed as percent resistant isolates after 48 hrs by agar dilution method; assay type: functional; procedure, shortened: as §2
Bacteroides fragilis = experiment: Antimicrobial activity against Bacteroides fragilis assessed as percent resistant isolates after 48 hrs by agar dilution method; assay type: functional; procedure, shortened: as §2
[34] = tested on: Peptoniphilus asaccharolyticus; experiment: Antimicrobial activity against Peptoniphilus asaccharolyticus assessed as percent resistant isolates after 48 hrs by agar dilution method; assay type: functional; procedure, shortened: as §2
[35] = tested on: Bacteroides thetaiotaomicron; experiment: Antimicrobial activity against Bacteroides thetaiotaomicron assessed as percent susceptible isolates after 48 hrs by agar dilution method; assay type: functional
Bacteroides caccae [36] = experiment: Antimicrobial activity against Bacteroides caccae assessed as percent susceptible isolates after 48 hrs by agar dilution method; assay type: functional
Actinomyces naeslundii [37] = experiment: Antimicrobial activity against Actinomyces naeslundii assessed as percent susceptible isolates after 48 hrs by agar dilution method; assay type: functional
Bifidobacterium sp. [38] = experiment: Antimicrobial activity against Bifidobacterium sp. assessed as percent resistant isolates after 48 hrs by agar dilution method; assay type: functional; procedure, shortened: as §2
Finegoldia magna [39] = experiment: Antimicrobial activity against Finegoldia magna after 48 hrs by agar dilution method; assay type: functional; procedure, shortened: as §1
Hoylesella oralis = experiment: Antimicrobial activity against Prevotella oralis assessed as percent susceptible isolates after 48 hrs by agar dilution method; assay type: functional
Procedure, shortened: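 CLSI agar dilution MIC testing of clinical isolates. 10^5 CFU spotted by replicator, plates incubated 48 h at 37°C in an anaerobic chamber. Susceptibility rates derived from the MICs.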

Schaalia odontolytica [40] = experiment: Antimicrobial activity against Actinomyces odontolyticus after 48 hrs by agar dilution method; assay type: functional; procedure, shortened: as §3

`C[C@@H](O)[C@H]1C(=O)N2C(C(=O)O)=C(S[C@@H]3CN[C@H](C(=O)N(C)C)C3)[C@H](C)[C@H]12` [MEROPENEM] gave an Activity (Finegoldia magna [1]) of 100%, an MIC [2] of 0.008 µg/mL (≈ 0.0209 µM) and an MIC (Parvimonas micra [3]) of 0.01 µg/mL (≈ 0.0261 µM). The MIC50 (Parvimonas micra [3]) was 0.25 µg/mL (≈ 0.652 µM), the MIC90 (Parvimonas micra [3]) was 4 µg/mL (≈ 10.4 µM) and the MIC50 (Eubacterium sp. [4]) was 0.125 µg/mL (≈ 0.326 µM). The MIC90 (Eubacterium sp. [4]) was 2 µg/mL (≈ 5.22 µM), the Activity (Prevotella bivia [5]) was 0% and the Activity (Schaalia meyeri [6]) was 92%. For the same compound, the Activity (Actinomyces naeslundii [7]) was 8%, the Activity (Eubacterium sp. [8]) was 8% and the MIC50 (Prevotella intermedia [9]) was 0.06 µg/mL (≈ 0.156 µM). For the same compound, the MIC90 (Prevotella intermedia [9]) was 0.06 µg/mL (≈ 0.156 µM), the MIC (Fusobacterium nucleatum) was 0.008 µg/mL (≈ 0.0209 µM) and the MIC50 (Bacteroides ovatus [10]) was 0.25 µg/mL (≈ 0.652 µM). It also gave an MIC90 (Bacteroides ovatus [10]) of 2 µg/mL (≈ 5.22 µM), an Activity (Actinomyces israelii [11]) of 92% and an MIC (Fusobacterium varium) of 0.008 µg/mL (≈ 0.0209 µM). The MIC (Fusobacterium necrogenes) was 0.008 µg/mL (≈ 0.0209 µM), the Activity (Bacteroides ovatus [12]) was 0% and the Activity (Schaalia odontolytica [13]) was 8%. The Activity [14] was 0%, the Activity (Prevotella bivia [15]) was 100% and the Activity (Prevotella buccae [16]) was 0%. The Activity (Prevotella intermedia [17]) was 100%, the Activity (Finegoldia magna [18]) was 0% and the MIC50 (Schaalia meyeri [19]) was 0.125 µg/mL (≈ 0.326 µM). It also gave an MIC90 (Schaalia meyeri [19]) of 2 µg/mL (≈ 5.22 µM), an Activity [20] of 98% and an MIC50 (Prevotella buccae [21]) of 0.125 µg/mL (≈ 0.326 µM). For the same compound, the MIC90 (Prevotella buccae [21]) was 0.5 µg/mL (≈ 1.3 µM), the MIC50 (Actinomyces israelii [22]) was 0.125 µg/mL (≈ 0.326 µM) and the MIC90 (Actinomyces israelii [22]) was 2 µg/mL (≈ 5.22 µM). For the same compound, the Activity (Parvimonas micra [23]) was 0%, the Activity (Phocaeicola vulgatus [24]) was 0% and the Activity (Eggerthella lenta [25]) was 8%. It also gave an Activity (Bifidobacterium sp. [26]) of 92%, an MIC50 (Bacteroides caccae [27]) of 0.25 µg/mL (≈ 0.652 µM) and an MIC90 (Bacteroides caccae [27]) of 2 µg/mL (≈ 5.22 µM). For the same compound, the Activity (Anaerococcus prevotii) was 100%, the MIC50 [28] was ≤ 0.008 µg/mL and the MIC90 [28] was 0.03 µg/mL (≈ 0.0782 µM). For the same compound, the Activity (Clostridium perfringens) was 100%, the Activity (Phocaeicola vulgatus [29]) was 98% and the Activity (Eggerthella lenta [30]) was 92%. For the same compound, the MIC50 [31] was 0.25 µg/mL (≈ 0.652 µM), the MIC90 [31] was 2 µg/mL (≈ 5.22 µM) and the Activity (Schaalia meyeri [32]) was 8%. The Activity (Clostridioides difficile) was 100%, the Activity [33] was 0% and the Activity (Bacteroides fragilis) was 3%. The Activity [34] was 0%, the Activity [35] was 98% and the Activity (Bacteroides caccae [36]) was 98%. For the same compound, the Activity (Actinomyces naeslundii [37]) was 92%, the Activity (Bifidobacterium sp. [38]) was 8% and the MIC50 (Finegoldia magna [39]) was 0.06 µg/mL (≈ 0.156 µM). It also gave an MIC90 (Finegoldia magna [39]) of 0.125 µg/mL (≈ 0.326 µM), an Activity (Hoylesella oralis) of 100% and an MIC50 (Schaalia odontolytica [40]) of 0.125 µg/mL (≈ 0.326 µM). The MIC90 (Schaalia odontolytica [40]) was 2 µg/mL (≈ 5.22 µM).
